# Assay results from different studies.
# Lines come from different studies, so protocols differ.
# Cell line: MDA-MB-468
# Read-out: cell growth or viability
SMILES,assay,setting,measurement,result
CCc1ccc(N2NC(=O)/C(=C/c3ccc(-c4ccc(S(=O)(=O)Nc5nccs5)cc4)o3)C2=O)cc1,MTT,72 h,IC50,73.5 µM
c1csc(-c2c3ccccc3cc3c2ccc2ccccc23)c1,MTT,,IC50,34 µM
COc1ccc(-c2ccc(-c3ccc(C(=N)N)nc3)s2)cc1Cl,SRB,,GI50,1.74 µM
Cc1cc(NS(=O)(=O)c2ccc(NC(=O)COc3ccc(C(C)(C)c4ccccc4)cc3)cc2)nc(C)n1,MTT,48 h,IC50,44.3 µM
COc1ccc(C(=O)/C=C/c2ccc(Cl)c(Cl)c2)cc1S(N)(=O)=O,SRB,10 µM,inhibition,119%
NC1(C(=O)N[C@@H](CCO)c2ccc(Cl)cc2)CCN(c2ncnc3[nH]ccc23)CC1,,72 h,GI50,> 8 µM
CC(=O)c1c(C)c2cnc(Nc3ccc(N4CCNCC4)cn3)nc2n(C2CCCC2)c1=O,resazurin,,GI50,7.5 µM
Cc1cc(NCCCCCCCNc2cc(C)nc3cc(N)ccc23)c2ccc(N)cc2n1,MTT,96 h,IC50,16 µM
Cc1ncsc1-c1ccc(CNC(=O)[C@@H]2C[C@@H](O)CN2C(=O)[C@@H](NC(=O)CCCCCCCCCC(=O)N2CCN(CC[C@H](NC(=O)C3(N)CCN(c4ncnc5[nH]ccc45)CC3)c3ccc(Cl)cc3)CC2)C(C)(C)C)cc1,,72 h,GI50,0.49 µM
COc1cc(-c2ccc(-c3ccc(C(=N)N)nc3)s2)cc(OC)c1OC,SRB,,GI50,1.74 µM
COc1ccc(C(=O)/C=C/c2cccc(Br)c2)cc1S(N)(=O)=O,SRB,10 µM,inhibition,154%
Cc1cc(NCCCCCCCCNc2cc(C)nc3cc(N)ccc23)c2ccc(N)cc2n1,MTT,,IC50,5.1 µM
